Laboratory results as given in ChEMBL document CHEMBL4043297, “Synthesis and Structure-Activity Relationships of the Novel Antimalarials 5-Pyridinyl-4(1 H)-Pyridones” (J Med Chem, 2018).

Columns and labels:
Plasmodium falciparum = assay: Antimalarial activity against Plasmodium falciparum 3D7A infected in human RBC after 48 hrs by [3H]-hypoxanthine incorporation assay; assay type: functional
serum albumin = serum albumin (Homo sapiens, UniProt P02768); assay: Binding affinity to human serum albumin by HPLC method; assay type: ADME; conditions: read-out: PB (converted)
[1] = Volume of distribution in CD1 mouse at 0.192 mg/kg, iv as bolus dose by LC-MS/MS method; assay type: ADME, organism-based; conditions: in vivo
Method in brief: (§1)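 Specific pathogen-free female CD1 (Hsd:ICR) mice, 8–10 weeks old, housed in the institutional animal facility. Each compound was given intravenously at a low dose and orally at a higher dose. Vd, clearance, t1/2, Cmax, Tmax, AUC0-t, AUC∞ and %F were derived from plasma exposure after each route.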

[2] = Clearance in CD1 mouse at 0.192 mg/kg, iv as bolus dose by LC-MS/MS method; assay type: ADME, organism-based; conditions: in vivo
Method in brief: (§2)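 Specific pathogen-free female CD1 (Hsd:ICR) mice, 8 to 10 weeks old. Each compound was given as an intravenous dose and an oral dose at the levels listed. Parameters reported: Vd, clearance, t1/2, Cmax, Tmax, AUC0-t, AUC∞ and %F.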

[3] = Half life in CD1 mouse at 0.192 mg/kg, iv as bolus dose by LC-MS/MS method; assay type: ADME, organism-based; conditions: in vivo; method in brief: as §2
[4] = Cmax in CD1 mouse at 10.36 mg/kg administered via oral gavage by LC-MS/MS method; assay type: ADME, organism-based; parameters: dose 10.36 mg/kg, route oral; conditions: in vivo; method in brief: as §2
[5] = Tmax in CD1 mouse at 10.36 mg/kg administered via oral gavage by LC-MS/MS method; assay type: ADME, organism-based; conditions: in vivo; method in brief: as §1
[6] = AUC (0 to t) in CD1 mouse at 10.36 mg/kg administered via oral gavage by LC-MS/MS method; assay type: ADME, organism-based; conditions: in vivo; method in brief: as §2
[7] = AUC (infinity) in CD1 mouse at 10.36 mg/kg administered via oral gavage by LC-MS/MS method; assay type: ADME, organism-based; parameters: dose 10.36 mg/kg, route oral, time infinity; conditions: in vivo; method in brief: as §2
[8] = Oral bioavailability in CD1 mouse at 10.36 mg/kg administered via gavage by LC-MS/MS method; assay type: ADME, organism-based; conditions: in vivo; method in brief: as §2
[9] = Cmax in CD1 mouse at 4.42 mg/kg administered via oral gavage by LC-MS/MS method; assay type: ADME, organism-based; parameters: dose 4.42 mg/kg, route oral; conditions: in vivo; method in brief: as §2
[10] = Tmax in CD1 mouse at 4.42 mg/kg administered via oral gavage by LC-MS/MS method; assay type: ADME, organism-based; conditions: in vivo; method in brief: as §1
[11] = AUC (0 to t) in CD1 mouse at 4.42 mg/kg administered via oral gavage by LC-MS/MS method; assay type: ADME, organism-based; conditions: in vivo; method in brief: as §2
[12] = AUC (infinity) in CD1 mouse at 4.42 mg/kg administered via oral gavage by LC-MS/MS method; assay type: ADME, organism-based; parameters: dose 4.42 mg/kg, time infinity, route oral; conditions: in vivo; method in brief: as §2
[13] = Oral bioavailability in CD1 mouse at 4.42 mg/kg administered via gavage by LC-MS/MS method; assay type: ADME, organism-based; conditions: in vivo; method in brief: as §1
Plasmodium yoelii = assay: Schizontocidal activity against Plasmodium yoelii infected in CD1 mouse administered via oral gavage as qd for 4 days starting 1 hr post infection by YOYO-1 dye-based flow cytometric method; assay type: functional
Method in brief: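 Blood schizontocidal activity was tested in a modified 4-day suppressive test in mice infected with P. yoelii. Four oral doses were given by gavage over four days.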

Sequence of serum albumin (P02768 whole entry): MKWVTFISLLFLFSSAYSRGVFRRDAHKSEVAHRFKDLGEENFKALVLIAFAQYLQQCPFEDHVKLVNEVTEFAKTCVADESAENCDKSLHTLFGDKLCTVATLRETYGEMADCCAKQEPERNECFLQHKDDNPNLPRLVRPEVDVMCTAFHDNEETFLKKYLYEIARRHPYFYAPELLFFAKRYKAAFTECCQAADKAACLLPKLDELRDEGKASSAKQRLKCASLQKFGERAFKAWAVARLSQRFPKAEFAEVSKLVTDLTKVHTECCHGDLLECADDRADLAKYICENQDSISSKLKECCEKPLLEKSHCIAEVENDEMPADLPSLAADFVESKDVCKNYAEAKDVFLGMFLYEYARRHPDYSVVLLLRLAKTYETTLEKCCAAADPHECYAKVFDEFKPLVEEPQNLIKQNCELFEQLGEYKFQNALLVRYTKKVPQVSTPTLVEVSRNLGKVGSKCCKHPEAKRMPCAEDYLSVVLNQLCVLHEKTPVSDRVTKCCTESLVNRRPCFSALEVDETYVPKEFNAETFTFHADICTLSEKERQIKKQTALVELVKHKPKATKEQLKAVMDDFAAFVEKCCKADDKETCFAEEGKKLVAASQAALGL

SMILES	IC50 (Plasmodium falciparum)	other results
Cc1[nH]c(C)c(-c2ccc(-c3ccc(S(C)(=O)=O)cc3)nc2)c(=O)c1Br	288 nM	
Cc1[nH]c(C)c(-c2ccc(-c3ccc(OC(F)(F)F)cc3)nc2)c(=O)c1Br	20 nM	fraction unbound (serum albumin): 0.04; Vd [1]: 0.91 L/kg; clearance [2]: 0.72 mL/min/kg; half-life [3]: 14.6 h; Cmax [4]: 4100 ng/mL; Tmax [5]: 10 h; AUC(0-t) [6]: 109 µg·h/mL; AUC(0-inf) [7]: 118 µg·h/mL; bioavailability [8]: 49.1%
Cc1[nH]c(C)c(-c2ccc(OCc3cc(C(F)(F)F)cc(C(F)(F)F)c3)nc2)c(=O)c1Cl	29 nM	
Cc1[nH]c(C)c(-c2ccc(OCc3ccc(F)cc3)nc2)c(=O)c1Br	10 nM	
Cc1[nH]c(CO)c(-c2ccc(Oc3ccc(OC(F)(F)F)cc3)cc2)c(=O)c1Cl	5 nM	
Cc1[nH]c(C)c(-c2ccc(OCc3cccc(C(F)(F)F)c3)nc2)c(=O)c1Br	4 nM	
Cc1[nH]c(C)c(-c2ccc(-c3cccc(Cl)c3)nc2)c(=O)c1Cl	116 nM	
Cc1[nH]c(C)c(-c2ccc(CCc3ccc(C(F)(F)F)cc3)nc2)c(=O)c1Cl	5 nM	
Cc1[nH]c(C)c(-c2ccc(OCc3ccccc3C(F)(F)F)nc2)c(=O)c1Br	11 nM	
Cc1[nH]c(C)c(-c2ccc(OCc3ccc(OC(F)(F)F)cc3)nc2)c(=O)c1Br	19 nM	fraction unbound (serum albumin): 0.03
Cc1[nH]c(C)c(-c2ccc(-c3ccccc3Cl)nc2)c(=O)c1Cl	26 nM	
Cc1[nH]c(C)c(-c2ccc(-c3ccccc3F)nc2)c(=O)c1Br	64 nM	
Cc1[nH]c(C)c(-c2ccc(-c3ccccc3Cl)nc2)c(=O)c1Br	44 nM	
Cc1[nH]c(C)c(-c2ccc(-c3ccc(C(F)(F)F)cc3)nc2)c(=O)c1Cl	16 nM	fraction unbound (serum albumin): 0.05; Cmax [9]: 3310 ng/mL; Tmax [10]: 10 h; AUC(0-t) [11]: 101 µg·h/mL; AUC(0-inf) [12]: 106 µg·h/mL; bioavailability [13]: 100%; ED50 (Plasmodium yoelii): 0.25 mg/kg
Cc1[nH]c(C)c(-c2ccc(OCc3ccc(C(F)(F)F)cc3)nc2)c(=O)c1Br	2 nM	
Cc1[nH]c(CO)c(-c2ccc(-c3ccc(C(F)(F)F)cc3F)nc2)c(=O)c1Cl	5 nM	fraction unbound (serum albumin): 0.06; ED50 (Plasmodium yoelii): 0.2 mg/kg
Cc1[nH]c(C)c(-c2ccc(-c3ccc(Cl)cc3)nc2)c(=O)c1Br	110 nM	
Cc1[nH]c(C)c(-c2ccc(-c3cccc(C(F)(F)F)c3)nc2)c(=O)c1Br	7 nM	
Cc1[nH]c(C)c(-c2ccc(C#Cc3ccc(C(F)(F)F)cc3)nc2)c(=O)c1Cl	97 nM	
Cc1[nH]c(C)c(-c2ccc(-c3ccccc3OC(F)(F)F)nc2)c(=O)c1Cl	35 nM	
Cc1[nH]c(C)c(-c2ccc(OCc3cc(C(F)(F)F)cc(C(F)(F)F)c3)nc2)c(=O)c1Br	33 nM	
